≈ marks a conversion by molar mass, not a printed value.
What was measured:
[1] = Cytotoxicity against human MT2 cells infected with wild-type HIV1 NL4-3 measured 48 hrs by MTT assay; assay type: cell-based
[2] = system: Human immunodeficiency virus 1; assay: Antiviral activity against HIV1 NL4-3 harboring Y181C mutant infected in human MT2 cells measured 5 days post-infection by MTT assay
[3] = system: Human immunodeficiency virus 1; assay: Antiviral activity against wild-type HIV1 NL4-3 infected in human MT2 cells measured 5 days post-infection by MTT assay; settings: for EC50: Human immunodeficiency virus 1, NL4-3, MT2, 5 days
[4] = Solubility of the compound in water at pH 7; assay type: physicochemical
[5] = target: Human immunodeficiency virus type 1 reverse transcriptase (Human immunodeficiency virus 1, UniProt Q72547, Y181C); assay: Inhibition of recombinant HIV1 reverse transcriptase p66/p51 Y181C mutant expressed in Escherichia coli BL21 (DE3) pLysS cells preincubated followed by primer/template addition and measured after 30 mins by picogreen dye-based fluorescence assay
Outline: (§1)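 RT pre-incubated with inhibitor at increasing concentrations to allow binding. Reaction started by adding substrate and co-substrates, run 30 min at 10 nM active-site RT, then quenched with EDTA. dsDNA product read as RFU with PicoGreen dye. Each concentration in triplicate, with a pre-quenched negative control. IC50 from a quadratic inhibition curve fit.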

[6] = Cytotoxicity against human MT2 cells infected with HIV1 NL4-3 harboring Y181C mutant measured 48 hrs by MTT assay; assay type: cell-based
[7] = target: Human immunodeficiency virus type 1 reverse transcriptase (Human immunodeficiency virus 1, UniProt Q72547); assay: Inhibition of recombinant HIV1 reverse transcriptase p66/p51 expressed in Escherichia coli BL21 (DE3) pLysS cells preincubated followed by primer/template addition and measured after 30 mins by picogreen dye-based fluorescence assay; outline: as §1
[8] = Human immunodeficiency virus 1, NL4-3, MT2, 5 days, read-out: EC50

SMILES | CC50 at 48 h [1] | EC50 [2] | EC50 [3] | EC50 [2, 8] | solubility [4] | IC50 [5] | Activity [2] | CC50 at 48 h [6] | IC50 [7] | Activity [3]
Cc1ccnc2c1NC(=O)c1cccnc1N2C1CC1 [NEVIRAPINE] | > 100000 nM | Not Active | 300 nM |  |  |  |  |  |  | 
Cc1cc(/C=C/C#N)cc(C)c1Nc1ccnc(Nc2ccc(C#N)cc2)n1 [RILPIVIRINE] | 8000 nM |  |  | […] |  |  |  |  |  | 
Cc1cc(C#N)cc(C)c1Oc1nc(Nc2ccc(C#N)cc2)nc(N)c1Br [ETRAVIRINE] |  |  |  |  | < 1 µg/mL |  |  |  |  | 
N#Cc1cc2c(Oc3ccc(F)cc3OCCn3ccc(=O)[nH]c3=O)cc(F)cn2c1 | 90000 nM |  | 4.7 nM | 3.2 nM | 43.8 µg/mL (≈ 103 µM) | 5.5 nM | Dose-dependent effect | 55000 nM | 4.5 nM | Dose-dependent effect

Reference: ChEMBL document CHEMBL4387780, “Molecular and cellular studies evaluating a potent 2-cyanoindolizine catechol diether NNRTI targeting wildtype and Y181C mutant HIV-1 reverse transcriptase” (Bioorg Med Chem Lett, 2019)
